Source: paper PMC6331009 (Chemosphere, 2017)
Read-outs that look alike come from different tables or passages of the source. Blank lines part the entries; values can stand above or below the compound they belong to.

Assays:
Assay type in all cases: biochemical
UGT1A6 [1] = target: T1, UGT1A6 (Homo sapiens, UniProt P19224); assay: 4-MU glucuronidation, UPLC-UV, Lineweaver-Burk slope replot
T1 sequence (P19224 27-532): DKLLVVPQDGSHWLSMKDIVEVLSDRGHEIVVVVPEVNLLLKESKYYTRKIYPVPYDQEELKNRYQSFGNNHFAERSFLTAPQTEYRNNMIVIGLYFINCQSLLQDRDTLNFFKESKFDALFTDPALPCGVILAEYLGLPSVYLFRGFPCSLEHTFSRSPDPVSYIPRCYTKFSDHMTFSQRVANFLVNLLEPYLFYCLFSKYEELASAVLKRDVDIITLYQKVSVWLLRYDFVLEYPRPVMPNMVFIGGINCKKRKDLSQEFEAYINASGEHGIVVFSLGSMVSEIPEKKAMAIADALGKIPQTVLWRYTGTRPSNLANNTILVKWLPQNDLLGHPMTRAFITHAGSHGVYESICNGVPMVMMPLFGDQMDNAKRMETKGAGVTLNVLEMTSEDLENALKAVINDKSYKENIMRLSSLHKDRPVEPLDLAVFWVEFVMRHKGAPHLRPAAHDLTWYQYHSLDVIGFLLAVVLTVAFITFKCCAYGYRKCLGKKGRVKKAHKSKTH
Outline: (§1)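 Recombinant human UGT isoform expressed in insect cells. 4-MU was varied, with or without test compound at levels giving 20%, 40%, 60% and 80% inhibition. After 5 min at 37 °C, 5 mM UDPGA was added; reactions ran 30–120 min. Glucuronide was quantified by UPLC-UV at 316 nm against a 7-hydroxycoumarin internal standard, with points as duplicate means. Inhibition type came from Lineweaver-Burk plots, and Ki from a replot of slopes against inhibitor concentration.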

UGT1A6 [2] = target: T1, UGT1A6; assay: 4-MU glucuronidation, UPLC-UV, dose response
Outline: (§2)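 Recombinant human UGT isoform expressed in baculovirus-infected insect cells. Test compound at 0, 0.5, 1, 5, 10, 20, 40, 60, 80 and 100 µM, with no-compound controls. After 5 min preincubation at 37 °C, 5 mM UDPGA was added to start the reaction. Reactions were stopped at 30–120 min with acetonitrile containing 7-hydroxycoumarin internal standard. 4-MU glucuronide was measured by C18 UPLC with UV at 316 nm as the peak-area ratio to internal standard. Two independent experiments in duplicate.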

UGT1A7 [3] = target: T2, UGT1A7 (Homo sapiens, UniProt Q9HAW7); assay: 4-MU glucuronidation, UPLC-UV, Lineweaver-Burk slope replot
T2 sequence (Q9HAW7 26-530): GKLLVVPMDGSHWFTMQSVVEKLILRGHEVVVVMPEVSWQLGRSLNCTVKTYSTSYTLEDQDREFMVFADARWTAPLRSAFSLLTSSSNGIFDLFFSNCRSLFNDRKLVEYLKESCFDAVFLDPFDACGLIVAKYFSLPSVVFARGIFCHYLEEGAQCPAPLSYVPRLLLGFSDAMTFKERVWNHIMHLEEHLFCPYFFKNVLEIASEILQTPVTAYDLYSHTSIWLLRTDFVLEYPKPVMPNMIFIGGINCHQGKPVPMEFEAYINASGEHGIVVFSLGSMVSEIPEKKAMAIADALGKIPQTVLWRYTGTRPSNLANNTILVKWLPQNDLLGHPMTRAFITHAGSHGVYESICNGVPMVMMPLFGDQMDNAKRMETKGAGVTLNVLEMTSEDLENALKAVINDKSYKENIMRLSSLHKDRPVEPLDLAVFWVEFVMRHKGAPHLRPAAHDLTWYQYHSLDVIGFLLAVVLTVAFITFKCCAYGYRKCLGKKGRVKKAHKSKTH
Outline: as §1

UGT1A7 [4] = target: T2, UGT1A7; assay: 4-MU glucuronidation, UPLC-UV, dose response
Outline: as §2

UGT1A9 [5] = target: T3, UGT1A9 (Homo sapiens, UniProt O60656); assay: 4-MU glucuronidation, UPLC-UV, Lineweaver-Burk slope replot
T3 sequence (O60656 26-530): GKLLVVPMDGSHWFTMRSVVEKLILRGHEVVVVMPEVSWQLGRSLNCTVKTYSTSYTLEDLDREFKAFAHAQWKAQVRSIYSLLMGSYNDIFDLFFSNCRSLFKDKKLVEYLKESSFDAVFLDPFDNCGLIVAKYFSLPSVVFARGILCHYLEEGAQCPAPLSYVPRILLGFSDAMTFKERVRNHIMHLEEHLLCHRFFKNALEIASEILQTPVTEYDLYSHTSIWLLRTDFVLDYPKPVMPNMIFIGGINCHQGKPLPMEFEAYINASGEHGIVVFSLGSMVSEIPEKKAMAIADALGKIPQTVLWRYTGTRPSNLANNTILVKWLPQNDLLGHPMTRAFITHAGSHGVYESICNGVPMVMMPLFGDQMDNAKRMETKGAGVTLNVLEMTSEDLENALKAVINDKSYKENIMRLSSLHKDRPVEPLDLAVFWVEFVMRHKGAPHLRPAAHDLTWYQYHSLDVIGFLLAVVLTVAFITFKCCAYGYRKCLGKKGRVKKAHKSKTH
Outline: as §1

UGT1A9 [6] = target: T3, UGT1A9; assay: 4-MU glucuronidation, UPLC-UV, dose response
Outline: as §2

UGT2B4 [7] = target: T4, UGT2B4 (Homo sapiens, UniProt P06133); assay: 4-MU glucuronidation, UPLC-UV, dose response
T4 sequence (P06133 24-528): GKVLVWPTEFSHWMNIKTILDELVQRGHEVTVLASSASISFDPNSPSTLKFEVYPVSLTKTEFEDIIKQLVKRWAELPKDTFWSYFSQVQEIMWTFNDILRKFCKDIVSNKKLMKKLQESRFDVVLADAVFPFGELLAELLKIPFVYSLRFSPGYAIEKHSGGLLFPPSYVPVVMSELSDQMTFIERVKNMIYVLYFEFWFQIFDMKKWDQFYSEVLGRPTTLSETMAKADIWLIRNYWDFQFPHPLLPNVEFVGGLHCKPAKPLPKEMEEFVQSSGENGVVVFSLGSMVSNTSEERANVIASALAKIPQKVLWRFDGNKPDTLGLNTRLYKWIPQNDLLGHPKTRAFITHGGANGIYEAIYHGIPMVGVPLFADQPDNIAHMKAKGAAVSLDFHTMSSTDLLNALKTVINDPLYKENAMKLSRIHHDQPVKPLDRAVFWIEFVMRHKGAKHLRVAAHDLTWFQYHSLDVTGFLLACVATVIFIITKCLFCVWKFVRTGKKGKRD
Outline: as §2

UGT2B4 [8] = target: T4, UGT2B4; assay: 4-MU glucuronidation, UPLC-UV, Lineweaver-Burk slope replot
Outline: as §1

[9] = competitive, 4-MU varied, UDPGA 5 mM, MgCl2 5 mM, Tris-HCl pH 7.4, 37 °C
[10] = competitive, 4-MU 30 μM, UDPGA 5 mM, MgCl2 5 mM, Tris-HCl pH 7.4, 37 °C

Compound: CCCCOCCOC(=O)c1ccccc1C(=O)OCCOCCCC [BBOP]
- Ki (UGT1A6 [1]): 15.5 µM
- IC50 (UGT1A6 [2]): 35.1 µM
- Ki (UGT1A7 [3]): 23.6 µM
- IC50 (UGT1A7 [4]): 18.2 µM
- Ki (UGT1A9 [5]): 73.7 µM
- IC50 (UGT1A9 [6]): 28.3 µM

Compound: CCCCOC(=O)c1ccccc1C(=O)OCc1ccccc1 [BBZP]
- IC50 (UGT2B4 [7]): 13.8 µM
- Ki (UGT1A6 [1]): 52.3 µM
- Ki (UGT2B4 [8]): 7.23 µM
- IC50 (UGT1A6 [2]): 53.2 µM
- Ki (UGT1A7 [3]): 12.2 µM
- IC50 (UGT1A7 [4]): 19.5 µM
- Ki (UGT1A9 [5]): 0.84 µM
- IC50 (UGT1A9 [6]): 5.54 µM

Compound: C=CCOC(=O)c1ccccc1C(=O)OCC=C [DAP]
- IC50 (UGT2B4 [7]; competitive, 4-MU 1000 μM, UDPGA 5 mM, MgCl2 5 mM, Tris-HCl pH 7.4, 37 °C): 14.3 µM
- Ki (UGT2B4 [8]; [9]): 6.73 µM

Compound: CCCCOC(=O)c1ccccc1C(=O)OCCCC [DBP]
- IC50 (UGT2B4 [7]): 11.9 µM
- Ki (UGT2B4 [8]): 4.93 µM
- Ki (UGT1A9 [5]): 22.8 µM
- IC50 (UGT1A9 [6]): 17.6 µM

Compound: O=C(OC1CCCCC1)c1ccccc1C(=O)OC1CCCCC1 [DCHP]
- Ki (UGT1A9 [5]; [9]): 1.07 µM
- IC50 (UGT1A9 [6]; [10]): 1.46 µM

Compound: CCCCCCOC(=O)c1ccccc1C(=O)OCCCCCC [DHP]
- Ki (UGT1A9 [5]; [9]): 0.58 µM
- IC50 (UGT1A9 [6]; [10]): 25.4 µM

Compound: COCCOC(=O)c1ccccc1C(=O)OCCOC [DMEP]
- Ki (UGT1A9 [5]; [9]): 4.51 µM
- IC50 (UGT1A9 [6]; [10]): 18.2 µM

Compound: CCCCCOC(=O)c1ccccc1C(=O)OCCCCC [DPP]
- Ki (UGT1A9 [5]): 1.74 µM
- IC50 (UGT1A9 [6]): 18.5 µM

Compound: CC(C)COC(=O)c1ccccc1C(=O)OCC(C)C [DiBP]
- IC50 (UGT2B4 [7]): 5.89 µM
- Ki (UGT2B4 [8]): 6.79 µM
- Ki (UGT1A9 [5]): 2.79 µM
- IC50 (UGT1A9 [6]): 7.03 µM

- Ki (UGT1A9 [5]): 5.61 µM
- IC50 (UGT1A9 [6]): 14.7 µM
Compound: CC(C)CCOC(=O)c1ccccc1C(=O)OCCC(C)C [DiPP]
